ChEMBL document CHEMBL4725418, “Design, Synthesis, and Structure-Activity Relationship Studies of Dual Inhibitors of Soluble Epoxide Hydrolase and 5-Lipoxygenase” (J Med Chem, 2020)
In brackets after ≈: the same amount, converted by molar mass. Activity calls are given as the source filed them. The rule behind the calls is not given here.

How the values were obtained:
[1] = target: T1, Bifunctional epoxide hydrolase 2 (Homo sapiens, UniProt P34913); assay: Inhibition of human sEH (1 to 555 residues) expressed in Escherichia coli BL21-(DE3) using PHOME substrate incubated for 30 to 45 mins by fluorescence based assay
T1 sequence (P34913 whole entry): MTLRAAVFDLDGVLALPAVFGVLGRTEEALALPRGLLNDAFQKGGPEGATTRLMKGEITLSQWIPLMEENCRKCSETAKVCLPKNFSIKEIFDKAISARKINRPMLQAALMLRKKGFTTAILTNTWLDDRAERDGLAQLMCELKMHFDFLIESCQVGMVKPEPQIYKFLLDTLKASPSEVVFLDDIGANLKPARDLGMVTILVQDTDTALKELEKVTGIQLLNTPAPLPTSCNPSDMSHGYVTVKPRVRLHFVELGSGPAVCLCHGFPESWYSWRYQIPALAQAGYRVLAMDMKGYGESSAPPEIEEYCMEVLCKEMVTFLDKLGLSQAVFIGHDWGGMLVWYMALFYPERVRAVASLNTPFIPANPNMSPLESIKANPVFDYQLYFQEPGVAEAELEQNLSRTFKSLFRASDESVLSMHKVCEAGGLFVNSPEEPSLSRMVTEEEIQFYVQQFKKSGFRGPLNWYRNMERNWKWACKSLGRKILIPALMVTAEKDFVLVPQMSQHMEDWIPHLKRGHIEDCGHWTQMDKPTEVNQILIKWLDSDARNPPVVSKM

[2] = target: T2, Polyunsaturated fatty acid 5-lipoxygenase (Homo sapiens, UniProt P09917); assay: Inhibition of 5-LOX (unknown origin) expressed in Escherichia coli BL21-(DE3) pre-incubated for 15 mins before AA substrate addition and measured after 10 mins by HPLC/UV assay
T2 sequence (P09917 whole entry): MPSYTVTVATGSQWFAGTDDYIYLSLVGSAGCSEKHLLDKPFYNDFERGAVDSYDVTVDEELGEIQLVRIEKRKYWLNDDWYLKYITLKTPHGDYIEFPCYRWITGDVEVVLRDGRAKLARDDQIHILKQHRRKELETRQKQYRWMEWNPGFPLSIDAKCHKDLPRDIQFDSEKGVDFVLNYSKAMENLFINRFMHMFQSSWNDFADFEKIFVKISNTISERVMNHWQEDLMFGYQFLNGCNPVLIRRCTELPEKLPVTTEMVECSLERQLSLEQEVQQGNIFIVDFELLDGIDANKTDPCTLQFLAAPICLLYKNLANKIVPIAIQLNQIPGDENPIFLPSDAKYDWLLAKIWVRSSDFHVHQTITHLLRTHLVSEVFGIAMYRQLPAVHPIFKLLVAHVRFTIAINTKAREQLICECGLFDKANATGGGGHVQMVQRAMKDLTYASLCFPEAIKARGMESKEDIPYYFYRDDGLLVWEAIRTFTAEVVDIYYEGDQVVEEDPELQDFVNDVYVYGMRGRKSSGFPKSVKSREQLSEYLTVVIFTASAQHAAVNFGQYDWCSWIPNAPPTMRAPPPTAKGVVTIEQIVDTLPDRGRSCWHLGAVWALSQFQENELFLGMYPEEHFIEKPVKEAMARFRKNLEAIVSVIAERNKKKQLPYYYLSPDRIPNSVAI
Method in brief: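 Recombinant 5-LOX activity measured with arachidonic acid as substrate; product formation monitored by HPLC. IC50 from at least three independent determinations (n ≥ 3), reported with 95% confidence interval.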

[3] = Solubility in pH 7.4 DPBS buffer; type: physicochemical
[4] = Metabolic stability in rat liver microsomes assessed as compound remaining after 60 mins; type: ADME, Microsome; details: read-out: Stabilty
Method in brief: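 Compound incubated with rat liver microsomes for 60 min; percent parent compound remaining determined; n ≥ 3.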

HepG2 [5] = assay: Cytotoxicity in human HepG2 cells assessed as effect on cell viability up to 25 uM incubated for 48 hrs by CellTiter-Glo luminescent cell viability assay; type: cell-based; details: hepg2, 48 h
Method in brief: (§1)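 Cell viability measured by CellTiter-Glo luminescence, quantifying ATP as an indicator of viable cells.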

HepG2 [6] = assay: Cytotoxicity in human HepG2 cells assessed as reduction in on cell viability at 7 uM incubated for 48 hrs by CellTiter-Glo luminescent cell viability assay; type: cell-based; details: hepg2, 48 h; method in brief: as §1
Mus musculus = assay: Anti-fibrotic activity in C57BL/6 mouse model of unilateral ureter obstruction-induced kidney inflammation and fibrosis assessed as inhibition of tubulo-interstitial fibrosis by measuring reduced fibrillar collagen at 3 mg/kg, ip dosed daily for 7 days by Sirius red staining method; type: functional, organism-based; details: time 7.0 day
Method in brief: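 Mice with unilateral ureter obstruction to induce kidney inflammation and fibrosis, given compound or vehicle intraperitoneally. Ligated (UUO) and contralateral kidneys taken at day 7. Fibrosis read by AZAN and Sirius Red staining, with Sirius Red imaged under bright and polarized light. Macrophages detected by F4/80 staining, quantified as positive area. Col1a1, FN1, TNFα and Ccl2 mRNA measured in whole-kidney homogenates by real-time qRT-PCR normalized to GAPDH.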

Structure (SMILES)	IC50 [1]	IC50 [2]	further results
C[C@H](C#Cc1ccc(Cc2ccc(F)cc2)s1)N(O)C(N)=O [ATRELEUTON]	2.7 µM	0.09 µM	solubility [3]: 30 µM (≈ 9.55 µg/mL)
Cc1ccc(C(=O)NCc2ccccc2C(F)(F)F)cc1C#CC(C)N(O)C(N)=O (stereo not drawn)	3.1 µM	1.7 µM	
CC(C#Cc1cccc(C(=O)NCCC(c2ccccc2)c2ccc(OC(F)(F)F)cc2)c1)N(O)C(N)=O (stereo not drawn)	0.007 µM	0.11 µM	
CC(C#Cc1cccc(C(=O)NCc2ccc(Cl)cc2Cl)c1)N(O)C(N)=O (stereo not drawn)	0.04 µM	0.6 µM	
NC(=O)N(O)CC#Cc1cccc(C(=O)NCc2ccccc2C(F)(F)F)c1	0.05 µM	4 µM	
C[C@H](C#Cc1cccc(C(=O)NCCN(c2ccccc2)c2ccccc2)c1)N(O)C(N)=O	0.005 µM	0.11 µM	remaining at 1 h [4]: 17%; solubility [3]: 3 µM (≈ 1.33 µg/mL)
CCC(C#Cc1cccc(C(=O)NCc2ccccc2C(F)(F)F)c1)N(O)C(N)=O (stereo not drawn)	0.022 µM	0.5 µM	
CC(C#Cc1cccc(C(=O)NCc2ccccc2C(F)(F)F)c1)N(O)C(N)=O (stereo not drawn)	0.09 µM	0.7 µM	
C[C@H](C#Cc1cccc(C(=O)NCCC(c2ccccc2)c2ccc(Cl)c(Cl)c2)c1)N(O)C(N)=O (stereo partly drawn)	0.0021 µM	0.096 µM	
CC(C#Cc1cccc(C(=O)NCc2cccc(F)c2)c1)N(O)C(N)=O (stereo not drawn)	9 µM	4 µM	
CNc1nc(C)nc(N2CCC(C(=O)NCc3ccc(F)cc3C(F)(F)F)CC2)n1	0.003 µM		
C[C@@H](C#Cc1cccc(C(=O)NCc2ccccc2C(F)(F)F)c1)N(O)C(N)=O	0.06 µM	0.7 µM	
COc1ccc(CNC(=O)c2cccc(C#CC(C)N(O)C(N)=O)c2)c(C(F)(F)F)c1 (stereo not drawn)	0.004 µM	1.7 µM	
CC(C#Cc1cncc(C(=O)NCc2ccccc2C(F)(F)F)c1)N(O)C(N)=O (stereo not drawn)	0.5 µM	10 µM	
C[C@H](C#Cc1cccc(C(=O)NCC[C@H](c2ccc(F)cc2)c2ccc(C(F)(F)F)cc2)c1)N(O)C(N)=O	0.003 µM	0.23 µM	
CC(C#Cc1cccc(C(=O)NCCC(c2ccccc2)c2ccc(F)cc2)c1)N(O)C(N)=O (stereo not drawn)	0.002 µM	0.16 µM	
CNc1nc(C)nc(N2CCC(C(=O)NCc3ccccc3OC(F)(F)F)CC2)n1	0.001 µM		
CC(C#Cc1cccc(C(=O)NCc2ccc(F)cc2C(F)(F)F)c1)N(O)C(N)=O (stereo not drawn)	0.029 µM	1.3 µM	
C[C@H](C#Cc1cccc(C(=O)NCCC(c2ccccc2)c2ccc(NS(C)(=O)=O)cc2)c1)N(O)C(N)=O (stereo partly drawn)	0.003 µM	0.9 µM	

Structure (SMILES)	IC50 [1]	IC50 [2]	further results
CC(C#Cc1cccc(C(=O)NCCC(c2ccccc2)c2ccccc2)c1)N(O)C(N)=O (stereo not drawn)	0.002 µM	0.3 µM	remaining at 1 h [4]: 27%; solubility [3]: 3 µM (≈ 1.32 µg/mL)
CC(C#Cc1ccc(C(=O)NCc2ccccc2C(F)(F)F)cc1)N(O)C(N)=O (stereo not drawn)	2.6 µM	1 µM	
CC(C#Cc1ccc(C(=O)NCc2ccccc2C(F)(F)F)o1)N(O)C(N)=O (stereo not drawn)	0.6 µM	4 µM	
CC(C#Cc1cccc(C(=O)NCCc2c[nH]c3ccccc23)c1)N(O)C(N)=O (stereo not drawn)	3.1 µM	1.7 µM	
C[C@H](C#Cc1cccc(C(=O)NCc2ccccc2C(F)(F)F)c1)N(O)C(N)=O	0.06 µM	0.6 µM	
CC(C#Cc1cccc(C(=O)NCCC(c2ccccc2)c2ccc(Cl)cc2)c1)N(O)C(N)=O (stereo not drawn)	0.002 µM	0.12 µM	
C[C@H](C#Cc1cccc(C(=O)NCCC(c2ccc(F)cc2)c2ccc(OC(F)(F)F)cc2)c1)N(O)C(N)=O (stereo partly drawn)	0.0024 µM	0.26 µM	remaining at 1 h [4]: 43%; solubility [3]: 10 µM (≈ 5.44 µg/mL)
CNc1nc(C)nc(N2CCC(C(=O)NCc3ccccc3C(F)(F)F)CC2)n1	0.003 µM		
CC(C#Cc1cccc(C(=O)NCCc2ccc(F)cc2)c1)N(O)C(N)=O (stereo not drawn)	1.2 µM	3.1 µM	
C[C@H](C#Cc1cccc(C(=O)NCCC(c2ccccc2)c2ccc(S(N)(=O)=O)cc2)c1)N(O)C(N)=O (stereo partly drawn)	0.0024 µM	1 µM	
CC(C#Cc1cccc(C(=O)NCCC(c2ccccc2)c2ccc(C(F)(F)F)cc2)c1)N(O)C(N)=O (stereo not drawn)	0.0027 µM	0.15 µM	
CC(C)CC(C#Cc1cccc(C(=O)NCc2ccccc2C(F)(F)F)c1)N(O)C(N)=O (stereo not drawn)	0.005 µM	0.6 µM	
C[C@H](C#Cc1cccc(C(=O)NCCC(c2ccc(F)cc2)c2ccc(C(F)(F)F)cc2)c1)N(O)C(N)=O (stereo partly drawn)	0.0016 µM	0.22 µM	Activity (HepG2 [5]): Non-Toxic; Activity (HepG2 [6]): Toxic; remaining at 1 h [4]: 66%; solubility [3]: 3 µM (≈ 1.58 µg/mL); Activity (Mus musculus): inactive
CC(C#Cc1cccc(C(=O)NCc2ccccc2OC(F)(F)F)c1)N(O)C(N)=O (stereo not drawn)	0.016 µM	1 µM	
CS(=O)(=O)c1ccc(C(CCNC(=O)c2ccc(C#N)nc2)c2ccc(F)cc2)cc1 (stereo not drawn)	0.006 µM		
C[C@H](C#Cc1cccc(C(=O)NCC[C@@H](c2ccc(F)cc2)c2ccc(C(F)(F)F)cc2)c1)N(O)C(N)=O	0.003 µM	0.16 µM	
O=C(Cc1ccc(Oc2nc3ccccc3s2)cc1F)NCCc1ccc(F)cc1	0.13 µM		
CC(C)C(C#Cc1cccc(C(=O)NCc2ccccc2C(F)(F)F)c1)N(O)C(N)=O (stereo not drawn)	0.011 µM	0.5 µM	
CCCC(C#Cc1cccc(C(=O)NCc2ccccc2C(F)(F)F)c1)N(O)C(N)=O (stereo not drawn)	0.012 µM	0.3 µM	
